IMP-1 inh: IMP-1 metallo-beta-lactamase inhibitors, primary screen, biochemical, epi-absorbance readout, Pseudomonas aeruginosa enzyme. purified IMP-1, nitrocefin hydrolysis, epi-absorbance fluorescence. inhibition, % at 5.6 µM. 290,000 tested, 0.45% active. metallo-beta-lactamase IMP-1 (Pseudomonas aeruginosa);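 active means inhibition above the mean plus 3 SD of all compounds in the same screening run, cut at about 4.5% in these data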;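 further: 0% = IMP-1 with DMSO and 100% = DMSO wells lacking enzyme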
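System – purified recombinant IMP-1 beta-lactamase · Input – IMP-1 dispensed at 0.2 nM · Timing – 15 min preincubation plus 25 min reaction at 25 °C · Signal – Epi-absorbance fluorescence, 480 nm excitation, 530 nm emission · Measure – percent IMP-1 inhibition derived from blank-referenced optical density · Controls – Enzyme-plus-DMSO low control, enzyme-free DMSO high control · Replication – singlicate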
PAFAH1B2 FP inh: PAFAH1B2 enzyme inhibitors, primary screen, biochemical, fluorescence polarization, human. Platelet-activating factor acetylhydrolase IB subunit alpha2 (Homo sapiens), P68402. recombinant PAFAH1B2, FP-rhodamine activity probe. inhibition, % at 3.39 µM. 340,000 tested, 1.2% active;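 active means inhibition above the mean of all tested compounds plus 3 SD, cut at about 24% in these data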;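 further: 0% = enzyme with DMSO and 100% = wells lacking PAFAH1B2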
VIM-2 inhibitor: VIM-2 metallo-beta-lactamase inhibitors, primary screen, biochemical, epi-absorbance readout, Pseudomonas aeruginosa enzyme | purified VIM-2, nitrocefin hydrolysis, epi-absorbance fluorescence | inhibition, % at 5.6 µM | 290,000 tested, 0.89% active | AID 1527, 2009;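 active means inhibition above the mean of all tested compounds plus 3 SD, cutoff set per screening run, cut at about 7.5% in these data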;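 further: red hydrolysis product quenches plate fluorescence so inhibitors raise well fluorescence; 0% = enzyme with DMSO and 100% = DMSO without enzyme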
PAFAH2 FP inh: PAFAH2 enzyme inhibitors, primary screen, biochemical, fluorescence polarization, human; inhibition, % at 3.39 µM; recombinant PAFAH2, FP-rhodamine activity probe; 340,000 tested, 0.99% active;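 active means inhibition above the mean over all tested compounds plus 3 SD, cut at about 30% in these data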;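 further: inhibitors block probe labeling of enzyme so polarization drops; 0% = enzyme with DMSO and 100% = wells lacking PAFAH2 protein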
PAFAH1B3 FP inh: PAFAH1B3 enzyme inhibitors, primary screen, biochemical, fluorescence polarization, human; 340,000 tested, 0.28% active; inhibition, % at 3.39 µM; Platelet-activating factor acetylhydrolase IB subunit alpha1 (Homo sapiens), Q15102; recombinant PAFAH1B3, FP-rhodamine probe; AID 492972, 2010;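 active means inhibition above the screen-wide average of all tested compounds plus 3 SD, cut at about 25% in these data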;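 further: 0% = enzyme with DMSO only and 100% = wells lacking PAFAH1B3 protein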
pPAFAH FP inh: pPAFAH enzyme inhibitors, primary screen, biochemical, fluorescence polarization, human | 330,000 tested, 1.5% active | inhibition, % at 3.39 µM | AID 463082, 2010 | Platelet-activating factor acetylhydrolase (Homo sapiens), Q13093 | recombinant pPAFAH, FP-rhodamine probe fluorescence polarization;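 active means inhibition above the mean inhibition across the screen plus 3 SD, cut at about 25% in these data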;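 further: inhibitors block binding of the rhodamine activity-based probe so polarization drops; 0% = enzyme with DMSO and 100% = wells lacking pPAFAH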
Target sequence (Q13093 whole entry, looked up): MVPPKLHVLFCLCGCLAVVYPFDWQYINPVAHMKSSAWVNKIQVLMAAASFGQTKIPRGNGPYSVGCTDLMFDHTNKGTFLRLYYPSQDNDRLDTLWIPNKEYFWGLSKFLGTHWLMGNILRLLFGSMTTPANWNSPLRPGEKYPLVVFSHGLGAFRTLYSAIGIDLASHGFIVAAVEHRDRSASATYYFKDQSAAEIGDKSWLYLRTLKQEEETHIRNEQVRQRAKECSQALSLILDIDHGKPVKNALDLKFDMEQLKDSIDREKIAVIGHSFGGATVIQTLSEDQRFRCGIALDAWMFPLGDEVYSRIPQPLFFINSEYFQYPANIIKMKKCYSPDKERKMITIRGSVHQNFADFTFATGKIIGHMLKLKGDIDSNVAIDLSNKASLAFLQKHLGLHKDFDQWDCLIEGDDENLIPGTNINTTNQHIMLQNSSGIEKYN
VIM-2 confirm: P. aeruginosa VIM-2 enzyme inhibition – biochemical, epi-absorbance, HTS, confirmation; shares compounds with IMP-1 inh; purified VIM-2 enzyme, nitrocefin absorbance; inhibition, % at 5.6 µM; 200 tested, 73% active; AID 1860, 2009; in the data active means inhibition above about 8%;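 further: 0% = enzyme with vehicle and 100% = no enzyme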
TEM-1 counter: Serine beta-lactamase TEM-1 inhibition, biochemical epi-absorbance counter-screen for IMP-1/VIM-2 inhibitor program; shares compounds with IMP-1 inh; TEM-1 beta-lactamase, nitrocefin absorbance inhibition; inhibition, % at 5.6 µM; 200 tested, 50% active; AID 2184, 2009; in the data active means inhibition above about 0.66%
Target sequence (P62593 whole entry, looked up): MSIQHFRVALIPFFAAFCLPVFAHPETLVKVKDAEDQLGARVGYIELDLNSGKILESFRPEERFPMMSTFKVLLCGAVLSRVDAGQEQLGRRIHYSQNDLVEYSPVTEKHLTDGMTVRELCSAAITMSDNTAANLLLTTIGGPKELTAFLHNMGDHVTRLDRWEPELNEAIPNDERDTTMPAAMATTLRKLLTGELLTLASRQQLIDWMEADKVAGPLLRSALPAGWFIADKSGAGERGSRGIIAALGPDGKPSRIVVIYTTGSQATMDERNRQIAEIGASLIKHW
IMP-1 confirm: IMP-1 metallo-beta-lactamase inhibitors, confirmation, biochemical, epi-absorbance, hits shared with VIM-2 screen; shares compounds with IMP-1 inh; purified IMP-1 enzyme, absorbance substrate hydrolysis; inhibition, % at 5.6 µM; 200 tested, 60% active; AID 2189, 2009; in the data active means inhibition above about 4.9%;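 further: 0% = enzyme with vehicle and 100% = vehicle without enzyme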
The depositor's hits bear a star; . = no result shown. This is a sample that favours compounds with a hit; in the whole collection about 3.6% have one here.

SMILES | IMP-1 inh | PAFAH1B2 FP inh | VIM-2 inhibitor | PAFAH2 FP inh | PAFAH1B3 FP inh | pPAFAH FP inh | VIM-2 confirm | TEM-1 counter | IMP-1 confirm
N#CC1=C(N)Oc2c(O)cc3ccccc3c2C1c1ccsc1 (configuration not stated) | 4.6* | 7 | 8.1* | 9 | 4 | 10 | 0 | -5 | -3
O=C(CCNS(=O)(=O)c1ccc(Cl)cc1)N1CCN(c2ccccn2)CC1 | -4 | 3 | 0 | 3 | 0 | 7 | . | . | .
O=C(Cc1ccc(Cl)cc1)Nc1ccccc1N1CCN(C(=O)c2ccccc2)CC1 | -3 | 5 | -1 | -2 | 8 | 0 | . | . | .
CC(CN)(NS(=O)(=O)c1ccccc1)c1ccccc1 (configuration not stated) | 1 | 7 | 1 | -4 | 1 | . | . | . | .
CCC1(c2ccccc2)NC(=O)N(CC(=O)Nc2ccc3c(C)cc(=O)oc3c2)C1=O (configuration not stated) | . | 1 | . | 4 | 6 | 3 | . | . | .
c1ccc(CN2CCOCC2)cc1 | -3 | -2 | -7 | 8 | -1 | -6 | . | . | .
CCCCN(C)C1=CC2=CC(=C(C#N)C#N)CCC2CC1 (configuration not stated) | 43* | 9 | 30* | 15 | 16 | 17 | 53* | 79* | 50*
Cn1c(=O)c(NCCc2ccccc2)c2c3c(cccc31)C(=O)c1ccccc1-2 | 36* | 147* | 37* | 168* | 165* | 142* | 28* | 64* | 24*
CCN(CC)c1ccc(/C=C2\C(=N)N3N=C(CC(=O)N4CCOCC4)SC3=NC2=O)cc1 | 6.4* | 23 | 11* | -4 | -1 | 6 | 9.3* | -1 | 3
O=C(O)c1ccccc1-c1ccc(/C=C/c2cc(C(F)(F)F)[nH]c(=O)n2)o1 | 5.5* | -3 | 8.2* | -7 | -4 | . | 15* | 37* | 11*
COc1cc(OC)c(OC)cc1/C=N/Nc1nc2ccccc2[nH]1 | -5 | 7 | -3 | 0 | 2 | 9 | . | . | .
CC(C)C(=O)N[C@@H]1c2ccccc2CC[C@@H]1O | . | 6 | . | -1 | -1 | 0 | . | . | .
O=P(O)(O)COc1ccccc1P(=O)(c1ccccc1)c1ccccc1 | 5.3* | -5 | 12* | 5 | 3 | 4 | 16* | -4 | -5
Cn1ccnc1SCC(=O)n1c2c(c3ccccc31)CCCC2 | 5.7* | 1 | 29* | 3 | 1 | 8 | 8.5* | -4 | -1
CC(=O)c1nn(-c2cccc(Br)c2)cc1C(=O)c1ccccc1 | 0 | -3 | -1 | 2 | 10 | 7 | . | . | .
CC(C)CCC(CCNCc1ccccn1)c1ccc(Cl)cc1 (configuration not stated) | 0 | -3 | -1 | -5 | -2 | 1 | . | . | .
Cc1[nH]c2ccccc2c1/C=C/c1cc[n+](C)cc1 | 9.0* | 0 | 10* | 4 | 5 | . | 17* | 0 | 3
CCc1nc2ccc(C(=O)NCCc3ccc(OC)c(OC)c3)cc2nc1CC | -2 | 3 | -1 | 4 | 13 | 1 | . | . | .
O=C(O)Cn1cc(C(=S)N2CCCCC2)c2ccccc21 | 5.0* | 13 | 9.2* | 3 | 9 | 3 | -3 | -6 | -4
O=S(=O)(N1CCOCC1)n1cnc2ccccc21 | 0 | 3 | -3 | -6 | 8 | 5 | . | . | .
CCOc1ccc(NC(=O)c2c(NC(=O)CN3CCN(C)CC3)sc3c2CCC3)cc1 | 4.7* | 0 | 9.6* | -1 | 5 | 2 | 16* | -3 | 2
Cn1cc(/C=C(\C(=O)O)C(C(=O)O)=C2CCCCC2)c2ccccc21 | 11* | 3 | 9.5* | 0 | -4 | 6 | 13* | 0 | 10*
CCOc1ccc(/C=C2\CCCc3c2nc2ccccc2c3C(=O)O)cc1OC | 29* | 6 | 38* | 19 | 28* | 16 | 37* | 56* | 28*
COc1ccc(CC(=O)Nc2c(C(=O)N3CCN(c4ccccc4OC)CC3)oc3ccccc23)cc1OC | -2 | -2 | -2 | 1 | 0 | 1 | . | . | .
COc1ccc(C(=O)COC(=O)c2ccccc2O)c(OC)c1 | . | 0 | . | 1 | 9 | -2 | . | . | .
SMILES | IMP-1 inh | PAFAH1B2 FP inh | VIM-2 inhibitor | PAFAH2 FP inh | PAFAH1B3 FP inh | pPAFAH FP inh | VIM-2 confirm | TEM-1 counter | IMP-1 confirm
COCCN(C(=O)COC(=O)/C=C/c1cccc(OC)c1)c1c(N)n(CC(C)C)c(=O)[nH]c1=O | . | 1 | . | 1 | 6 | . | . | . | .
CCOc1ccc(Nc2nc(NCCN3CCOCC3)nc(OC)n2)cc1 | 38* | 5 | 42* | -3 | 5 | 5 | 0 | -4 | -1
CC1CCCN(C2(O)C(=O)Nc3ccc(Cl)cc32)C1 (configuration not stated) | -1 | 2 | 1 | 4 | 9 | 4 | . | . | .
COc1ccc(/C=C2\CCCc3c2nc2ccccc2c3C(=O)O)cc1OC | 17* | . | 16* | . | . | 7 | 23* | 39* | 19*
Cc1ccc(NC(=O)c2nc(S(=O)(=O)Cc3ccccc3C)ncc2Cl)cc1C | -3 | -3 | -1 | 0 | -7 | -2 | . | . | .
CC(C)n1cc(/C=C/c2cc[n+](C)cc2)c2ccccc21 | 12* | -4 | 18* | -5 | -1 | . | 14* | 6.7* | 8.4*
CN(C)c1ccc(/C=N/N(CCO)C2=NS(=O)(=O)c3ccccc32)cc1 | 18* | -49 | 42* | -59 | -64 | -39 | 40* | 42* | 30*
COC(=O)c1sccc1NC(=O)c1ccc(C#N)cc1 | 32* | -1 | 16* | 4 | -4 | -3 | 14* | 0 | 22*

Screening data (PubChem)
